# Data published in ChEMBL document CHEMBL3351255, “Synthesis of dihydroresveratrol glycosides and evaluation of their activity against melanogenesis in B16F0 melanoma cells” (Eur J Med Chem, 2014).
# Columns and labels:
# B16-F0 = test: Effect on melanogenesis in mouse B16F0 cells assessed as melanin content at 1 mM incubated for 72 hrs; conditions: B16-F0, 72 h
# [1] = Toxicity in mouse B16F10 cells assessed as protein content at 25.5 uM incubated for 72 hrs by BCA protein assay; assay type: cell-based
# Summary of the method: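 Treatment was the same as above: B16F0 cells in DMEM with 5% FBS plus sample in ethanol, with medium and sample renewed after 72 h and cells harvested by trypsin 72 h later. Total cellular protein in the pelleted cells was measured by bicinchoninic acid (BCA) assay and expressed as % of negative control.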
# [2] = Toxicity in mouse B16F10 cells assessed as cell viability at 25.5 uM incubated for 72 hrs by BCA protein assay; assay type: cell-based; conditions: read-out: Activity
# B16-F10 = test: Potency index, ratio of kojic acid to test compound for inhibition of melanogenesis in mouse B16F10 cells; assay type: functional
Structure (SMILES),melanin content at 1000 µM (B16-F0),Activity [1],"viability at 72 h, 25.5 µM [2]",Ratio (B16-F10)
O=c1cc(CO)occ1O [KOJIC ACID],79%,,,
C=CC/C=C\C/C=C\CCCCCCCc1cc(O)cc(O)c1,,98%,102%,40
